Source: PubChem BioAssay (several laboratories)
An excerpt weighted towards active compounds, which were near 2% of everything screened.
GAA850 FXN act: activators of GAA850 frataxin (FXN) promoter. activation, % at 6 µM. hit rate 0.56% among 360,000. HEK293 lucGAA850 FXN promoter luciferase reporter, 24 h; percent of 10 µM SAHA response. AID 540364;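 active means activation above the average of all compounds screened plus 3 SD, cutoff fixed separately per campaign, cut at about 7.5% in these data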;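 further: 0% = DMSO wells and 100% = 10 µM SAHA wells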
NR2E3 ag-1: activates human NR2E3 receptor. Q9Y5X4. CHO-S Gal4-NCOR/VP16-NR2E3 two-hybrid, luciferase. inhibition of corepressor binding, % at 3.98 µM. hit rate 0.35% among 360,000. AID 602229;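 active means inhibition above the mean of all tested compounds plus 3 SD, cut at about 70% in these data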;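 further: 0% = DMSO with NR2E3 transfected cells and 100% = cells lacking NR2E3 construct; higher means lower luciferase signal from less NR2E3 corepressor binding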
Target sequence (Q9Y5X4 whole entry, looked up, the tested form may be a part): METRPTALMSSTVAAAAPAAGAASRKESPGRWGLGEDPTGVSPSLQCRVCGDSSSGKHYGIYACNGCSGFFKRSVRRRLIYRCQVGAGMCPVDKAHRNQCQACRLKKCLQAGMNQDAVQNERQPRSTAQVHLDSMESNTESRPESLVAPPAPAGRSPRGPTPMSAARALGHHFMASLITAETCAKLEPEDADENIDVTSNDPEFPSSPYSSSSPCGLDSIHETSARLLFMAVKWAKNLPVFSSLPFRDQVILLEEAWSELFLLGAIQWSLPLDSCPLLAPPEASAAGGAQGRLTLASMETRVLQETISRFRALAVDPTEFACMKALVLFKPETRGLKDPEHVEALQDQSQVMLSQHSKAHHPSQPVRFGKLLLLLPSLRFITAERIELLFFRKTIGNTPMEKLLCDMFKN
Myeloid diff MLP: myeloid differentiation induction; ER-HoxA9 myeloid progenitors, lysozyme-GFP differentiation, flow cytometry; calls only at 10 µM; hit rate 1% among 360,000;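 active means normalized GFP-positive differentiation at or above the plate's own cutoff, the solvent-only control mean plus 3 SD; inconclusive means no clear call, values can overlap the other calls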;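 further: cells exposed to compound for four days before flow analysis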
NR2E3 ag-2: agonists of human nuclear receptor NR2E3 | Q9Y5X4 | GST-NR2E3/biotin-RetCOR TR-FRET, 1536-well | inhibition of corepressor binding, % at 4.78 µM | hit rate 0.12% among 320,000 | AID 2300;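 active means percent inhibition above the cutoff of mean plus 3 SD of all tested compounds, set per screening campaign, cut at about 20% in these data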;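 further: 0% = DMSO wells and 100% = biotin wells as full block of FRET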
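Test system: GST-NR2E3 and biotin-RetCOR proteins | Quantity: 1.35 nM GST-tagged NR2E3 final | Medium: Tris pH 7.5 | Also added: 7 nM biotin-RetCOR | Dosing: Compound at 4.8 µM, single dose | Timing: 5 h at 4 °C | Detection: Time-resolved FRET | Read-out basis: Percent inhibition | Benchmarks: Biotin wells as high control, 0.6% DMSO wells as low control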
T cell HTS: T cell immune modulation candidate. AID 2052. response (vesicle binding), % at 7 µM. hit rate 0.068% among 330,000. 2C CD8+ T cell-vesicle binding, flow cytometry; active compounds read low;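 active means response, share of CD8 T cells binding vesicles, and their 90th percentile fluorescence all below set limits, cut at about 80% in these data, passing the limit was not always enough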;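 further: values below 100% mean blocked vesicle binding to the CD8+ T cells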
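Assay system: 2C TCR transgenic mouse naive CD8+ T cells, MACS-purified | Read-out: CD8+ gate FL2 mean fluorescence as % of same-row positive control | Signal: High-throughput flow cytometry with anti-B7-1 and anti-CD8 staining | Timing: Binding step 1.5 h, 37 °C, antibody labelling 20 min, ice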
NR2E3 ag confirm: NR2E3 agonism confirmed in two-hybrid assay | CHO-S mammalian two-hybrid NR2E3-NCOR, luciferase luminescence | inhibition, % at 3.98 µM | shares compounds with NR2E3 ag-1 | hit rate 51% among 2,300 | AID 624378;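 active means average inhibition above a cutoff equal to the mean inhibition of all tested compounds plus one SD, cut at about 70% in these data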;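 further: 0% = DMSO in NR2E3 cells and 100% = DMSO in cells lacking NR2E3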
VP16 counter: reduces GAL4-VP16 reporter signal in NR2E3 counterscreen | shares compounds with NR2E3 ag-1 | CHO-S GAL4-VP16 luciferase reporter, luminescence | inhibition, % at 3.98 µM | hit rate 29% among 2,300 | AID 624379;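 active means mean inhibition above a cutoff equal to the average over all tested compounds plus one standard deviation, cut at about 70% in these data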;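 further: luciferase from a UAS reporter driven by GAL4-VP16 transactivation; 0% = DMSO with VP16-transfected cells and 100% = DMSO with cells lacking VP16; higher means less reporter light so more repression of VP16 activity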
* = called active by the depositor.

Screening CC(C)NC(=O)c1cc(C2CCCCN2S(=O)(=O)c2cccc3cccnc23)on1 (configuration not stated) returned GAA850 FXN act -1, NR2E3 ag-1 1 and Myeloid diff MLP inactive.
O=[N+]([O-])c1ccc(-c2cn3c(n2)CCC3)cc1 was read as GAA850 FXN act 2, NR2E3 ag-1 -31, Myeloid diff MLP inactive, NR2E3 ag-2 6 and T cell HTS 100.
For CCc1nc2ccc(C(=O)Nc3cc(-c4ccccc4)ccc3OC)cn2c1N(CCN(C)C)CC1CC1 the results were GAA850 FXN act -6, NR2E3 ag-1 8 and Myeloid diff MLP inconclusive.
Fc1ccc(C(c2nnnn2C2CCCCC2)N2CCCC2)cc1 (configuration not stated) was read as GAA850 FXN act 2, NR2E3 ag-1 -11, Myeloid diff MLP inactive, NR2E3 ag-2 -1 and T cell HTS 864.
Screening CCCOc1ccc(CSc2nc3ccccc3[nH]2)cc1 returned GAA850 FXN act 1, NR2E3 ag-1 74*, Myeloid diff MLP inactive, NR2E3 ag-2 5, T cell HTS 121, NR2E3 ag confirm 74* and VP16 counter 44.
Screening COc1cc(CNC(=O)c2ccc3oc(C(C)C)nc3c2)cc(OC)c1 returned GAA850 FXN act 1, NR2E3 ag-1 1, Myeloid diff MLP inactive, NR2E3 ag-2 2 and T cell HTS inactive.
`Cc1ccc(S(=O)(=O)N2[C@@H](c3ccc(Br)cc3)C(C(=O)O)=CC[C@H]2c2ccc(Cl)c(Cl)c2)cc1` gave GAA850 FXN act -1, NR2E3 ag-1 76*, Myeloid diff MLP inactive, T cell HTS 310, NR2E3 ag confirm 74* and VP16 counter 42.
c1cc2c(cc1-c1cnc3n1CCC3)OCCO2 was read as GAA850 FXN act -1, NR2E3 ag-1 56, Myeloid diff MLP inactive, NR2E3 ag-2 2, T cell HTS 147, NR2E3 ag confirm 66 and VP16 counter 3.
`O=S(=O)(/C(=C\c1ccc(C(F)(F)F)cc1)c1nc2ccccc2[nH]1)c1ccccc1` gave GAA850 FXN act -2, NR2E3 ag-1 91*, Myeloid diff MLP inconclusive, NR2E3 ag confirm 96* and VP16 counter -12.
For O=C(Cc1c[nH]c2ccccc12)N1CCN(S(=O)(=O)c2ccc(Cl)cc2)CC1 the results were GAA850 FXN act 2, NR2E3 ag-1 -12 and Myeloid diff MLP inactive.
For O=C(NC(=C(Cl)Cl)S(=O)(=O)c1ccc(Cl)cc1)c1ccccc1 the results were GAA850 FXN act 3, NR2E3 ag-1 64, Myeloid diff MLP inactive, NR2E3 ag-2 -1, T cell HTS 441, NR2E3 ag confirm 33 and VP16 counter 20.
Screening O=C(NCCc1ccccc1)C(=O)NCCC1CCCCN1S(=O)(=O)c1ccccc1 (configuration not stated) returned GAA850 FXN act 0, NR2E3 ag-1 12, Myeloid diff MLP inactive, NR2E3 ag-2 0 and T cell HTS 191.
`COc1ccc(NC(=O)C(c2ccncc2)n2c(=O)c(-c3ccco3)nc3ccccc32)cc1` (configuration not stated) gave Myeloid diff MLP inactive.
`O=C(CNC(=O)N1CC(=O)Nc2ccccc21)NCc1ccc(F)cc1` gave GAA850 FXN act 1, NR2E3 ag-1 -22 and Myeloid diff MLP inactive.
Cc1cc(Nc2cc(Cl)cc(Cl)c2)nc(N)n1 was read as GAA850 FXN act 1, NR2E3 ag-1 -8, Myeloid diff MLP inactive, NR2E3 ag-2 -1 and T cell HTS 432.
For COc1ccc(C(=O)Nc2nc3ccccc3s2)c(OC)c1 the results were GAA850 FXN act -14, NR2E3 ag-1 97*, Myeloid diff MLP inconclusive, NR2E3 ag-2 1, T cell HTS 243, NR2E3 ag confirm 89* and VP16 counter 86*.
CCOC(=O)c1cnc(-n2nc(C)cc2C)nc1NC1CCCC1 was read as GAA850 FXN act -1, NR2E3 ag-1 94*, Myeloid diff MLP inactive, NR2E3 ag-2 2, T cell HTS 623, NR2E3 ag confirm 30 and VP16 counter 0.
Screening COc1ccc(/C(C)=N/NC(=S)NCCc2ccccc2)c(O)c1 returned GAA850 FXN act 0, NR2E3 ag-1 48, Myeloid diff MLP inactive, NR2E3 ag-2 2, T cell HTS 210, NR2E3 ag confirm -18 and VP16 counter -1.
C[C@H]1CN([C@@H](C)CO)S(=O)(=O)c2ccc(Br)cc2O[C@@H]1CN(C)C(=O)C1CCOCC1 was read as GAA850 FXN act 0, NR2E3 ag-1 -16 and Myeloid diff MLP inactive.
`C=C1CCN([C@@H](CC(C)C)C(=O)NCc2ccccc2)S(=O)(=O)c2ccccc21` gave GAA850 FXN act 1, NR2E3 ag-1 -37, Myeloid diff MLP inactive, NR2E3 ag-2 2 and T cell HTS 712.
`O=C(C1CCC1)N1CCc2cc(S(=O)(=O)NCCN3CCN(c4ccccc4F)CC3)ccc21` gave GAA850 FXN act 0, NR2E3 ag-1 61, Myeloid diff MLP inactive, NR2E3 ag-2 6, T cell HTS 184, NR2E3 ag confirm 70 and VP16 counter 55.
Screening c1ccc(COc2ccc(-c3cc4nc(NCCN5CCOCC5)ccn4n3)cc2)cc1 returned GAA850 FXN act -3, NR2E3 ag-1 -39 and Myeloid diff MLP inactive.
Screening COC(C(=O)C(O)C(C)O)C1Cc2cc3cc(OC4CC(OC5CC(O)C(O)C(C)O5)C(O)C(C)O4)c(C)c(O)c3c(O)c2C(=O)C1OC1CC(OC2CC(OC3CC(O)C(OC)C(C)O3)C(O)C(C)O2)C(O)C(C)O1 (configuration not stated) returned GAA850 FXN act -13, NR2E3 ag-1 96*, NR2E3 ag confirm 93* and VP16 counter 75*.
Screening CCCCc1ccc(S(=O)(=O)N/N=C(/C)c2ccncc2)cc1 returned GAA850 FXN act 1, NR2E3 ag-1 86*, Myeloid diff MLP inactive, NR2E3 ag-2 -1, T cell HTS 175, NR2E3 ag confirm 51 and VP16 counter 67.
CN(CC(=O)Nc1cccc(F)c1)C(=O)CCN1C(=O)C2CC=CCC2C1=O (configuration not stated) was read as GAA850 FXN act 0, NR2E3 ag-1 96*, Myeloid diff MLP inactive, NR2E3 ag-2 -1, T cell HTS 138, NR2E3 ag confirm 4 and VP16 counter -11.
Screening COc1ccccc1-n1c(=O)oc2ccc(Cl)cc2c1=O returned GAA850 FXN act 1, NR2E3 ag-1 73*, Myeloid diff MLP inactive, NR2E3 ag-2 0, T cell HTS 399, NR2E3 ag confirm 96* and VP16 counter 55.
